These results are taken from ChEMBL document CHEMBL1772954, “Antifungal, cytotoxic and SAR studies of a series of N-alkyl, N-aryl and N-alkylphenyl-1,4-pyrrolediones and related compounds” (Bioorg Med Chem, 2011).

As a reminder, the MFC is the lowest tested concentration that kills the fungus rather than only halting it. As a reminder, the MIC is the lowest concentration found to suppress growth.

What all share (assay type): functional
The subject of experiment [1] is Candida albicans. Put plainly: Antifungal activity against Candida albicans ATCC 10213. A digest of the protocol:
(§1)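 CLSI M27-A3 broth microdilution in RPMI-1640 buffered to pH 7.0 with MOPS. Inoculum 1-5 × 10^3 CFU/mL. Compound twofold dilutions from 250 to 0.24 µg/ml, final DMSO <1%. Incubated at 35 °C in a moist, dark chamber and read at 48 h. MIC is the lowest concentration giving total growth inhibition. For MFC, 5 µL from clear wells was plated in duplicate on SDA; MFC is the lowest concentration with no growth.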

Experiment [2] deals with Candida tropicalis. The experiment in a line: Antifungal activity against Candida tropicalis C 131 2000. A digest of the protocol: as §1
Experiment [3] deals with Saccharomyces cerevisiae. Put plainly: Antifungal activity against Saccharomyces cerevisiae ATCC 9763. A digest of the protocol:
as §1

In experiment [4] the test system is Cryptococcus neoformans. Put plainly: Antifungal activity against Cryptococcus neoformans ATCC 32264. The procedure, abridged:
as §1

In experiment [5] the test system is Aspergillus fumigatus. The experiment in a line: Antifungal activity against Aspergillus fumigatus ATCC 26934. The procedure, abridged:
(§2)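 Broth microdilution per CLSI M38-A2 in RPMI-1640 with MOPS at pH 7.0. Inoculum 1-5 × 10^3 CFU/mL, with twofold compound dilutions spanning 250-0.24 µg/ml (final DMSO <1%). Plates incubated at 35 °C, moist and dark, and read when the control fungus had grown. MIC is total growth inhibition. MFC comes from subculturing clear wells in duplicate onto SDA.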

In experiment [6] the test system is Aspergillus flavus. The experiment in a line: Antifungal activity against Aspergillus flavus ATCC 9170. A digest of the protocol: as §2
Experiment [7] deals with Aspergillus niger. Put plainly: Antifungal activity against Aspergillus niger ATCC 9029. A digest of the protocol: as §2
The test system of experiment [8] is Nannizzia gypsea. Put plainly: Antifungal activity against Microsporum gypseum C 115 2000. The procedure, abridged:
(§3)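 Dermatophytes tested by CLSI M38-A2 microdilution in MOPS-buffered RPMI-1640 at pH 7.0. Inoculum 1-5 × 10^3 CFU/mL; compounds 250 to 0.24 µg/ml in twofold steps, final DMSO <1%. Incubated at 28 °C in a moist, dark chamber and read according to control growth. MIC is the lowest concentration with complete inhibition. MFC is the lowest concentration with no growth after duplicate subculture on SDA.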

The subject of experiment [9] is Trichophyton rubrum. The experiment in a line: Antifungal activity against Trichophyton rubrum C 113 2000. The procedure, abridged: as §3
The test system of experiment [10] is Trichophyton mentagrophytes. Put plainly: Antifungal activity against Trichophyton mentagrophytes ATCC 9972. A digest of the protocol: as §3

Converted amounts (≈) assume the structure as drawn.

As for `O=C1C=CC(O)N1CCc1ccccc1` (stereo not drawn), the MFC in experiment [1] was 125 µg/mL (≈ 615 µM); in experiment [2], more than 250 µg/mL; in [3], more than 250 µg/mL; in experiment [4], more than 250 µg/mL; in experiment [5], more than 250 µg/mL; in experiment [6] it was more than 250 µg/mL. Moreover, the minimal fungicidal concentration (MFC) is more than 250 µg/mL in [7], 125 µg/mL (≈ 615 µM) in experiment [8], 125 µg/mL (≈ 615 µM) in experiment [9] and 62.5 µg/mL (≈ 308 µM) in experiment [10]. Besides, the minimum inhibitory concentration (MIC) was 62.5 µg/mL (≈ 308 µM) in [1]; 250 µg/mL (≈ 1230 µM) in [2]; 250 µg/mL (≈ 1230 µM) in experiment [3]; 62.5 µg/mL (≈ 308 µM) in [4]; more than 250 µg/mL in [5]; more than 250 µg/mL in experiment [6]. Besides, the MIC in experiment [7] was more than 250 µg/mL; in [8], 62.5 µg/mL (≈ 308 µM); in experiment [9] it was 62.5 µg/mL (≈ 308 µM); in experiment [10] it was 31.2 µg/mL (≈ 154 µM).
In the case of `CC1=C(C)C(=O)N(Cc2ccccc2)C1=O`, the MFC is more than 250 µg/mL in experiment [1]; more than 250 µg/mL in experiment [2]; more than 250 µg/mL in experiment [3]; 250 µg/mL (≈ 1160 µM) in experiment [4]; more than 250 µg/mL in experiment [5]; more than 250 µg/mL in experiment [6]. Moreover, the minimum fungicidal concentration (MFC) in [7] was more than 250 µg/mL; in experiment [8] it was 250 µg/mL (≈ 1160 µM); in experiment [9] it was 125 µg/mL (≈ 581 µM); in [10] it was 250 µg/mL (≈ 1160 µM). For the same compound, the minimal inhibitory concentration (MIC) was 125 µg/mL (≈ 581 µM) in experiment [1]; 125 µg/mL (≈ 581 µM) in experiment [2]; 250 µg/mL (≈ 1160 µM) in experiment [3]; 125 µg/mL (≈ 581 µM) in experiment [4]; more than 250 µg/mL in [5]; more than 250 µg/mL in experiment [6]. Also, the minimum inhibitory concentration (MIC) in experiment [7] was more than 250 µg/mL; in [8] it was 125 µg/mL (≈ 581 µM); in experiment [9] it was 62.5 µg/mL (≈ 290 µM); in experiment [10], 125 µg/mL (≈ 581 µM).
With `CC1=CC(=O)N(CCCCc2ccccc2)C1O` (stereo not drawn), the minimal fungicidal concentration (MFC) in [1], in experiment [2], in experiment [3], in [4], in [5] and in experiment [6] was more than 250 µg/mL in each case. The MFC in experiment [7], in [8], in experiment [9] and in experiment [10] was more than 250 µg/mL each time. Also, the minimum inhibitory concentration (MIC) in [1], in experiment [2], in [3], in experiment [4], in experiment [5] and in [6] was more than 250 µg/mL in each case. The MIC in [7], in [8], in experiment [9] and in experiment [10] was more than 250 µg/mL in each case.
As to `O=C(O)/C=C\C(=O)Nc1ccccc1`, the MFC in experiment [1], in experiment [2], in experiment [3], in experiment [4], in experiment [5] and in experiment [6] was more than 250 µg/mL in each case. Further, the MFC in experiment [7] is more than 250 µg/mL; in [8], more than 250 µg/mL; in experiment [9], 250 µg/mL (≈ 1310 µM); in experiment [10], more than 250 µg/mL. Moreover, the MIC is more than 250 µg/mL in experiment [2]; 125 µg/mL (≈ 654 µM) in [3]; more than 250 µg/mL in experiment [4]; more than 250 µg/mL in [5]; more than 250 µg/mL in experiment [6]; more than 250 µg/mL in experiment [7]. The MIC in experiment [8] was 125 µg/mL (≈ 654 µM); in [9], 62.5 µg/mL (≈ 327 µM); in experiment [10], 250 µg/mL (≈ 1310 µM).
With `O=C1C(c2ccccc2)=C(c2ccccc2)C(=O)N1c1ccccc1`, the MFC in experiment [1], in [2], in [3], in experiment [4], in [5] and in [6] was more than 250 µg/mL in each case. Besides, the MFC in experiment [7], in experiment [8], in experiment [9] and in experiment [10] was more than 250 µg/mL in each case. Also, the MIC in experiment [1], in experiment [2], in [3], in [4], in [5] and in experiment [6] was more than 250 µg/mL in each case. The minimum inhibitory concentration (MIC) in [7], in experiment [8], in experiment [9] and in experiment [10] was more than 250 µg/mL in each case.
Consider `CC(=O)N1CCN(c2ccc(OCC3COC(Cn4ccnc4)(c4ccc(Cl)cc4Cl)O3)cc2)CC1` (stereo not drawn) [KETOCONAZOLE], for which the MFC worked out at 1.95 µg/mL (≈ 3.67 µM) in experiment [1]; 0.97 µg/mL (≈ 1.83 µM) in experiment [2]; 0.97 µg/mL (≈ 1.83 µM) in [3]; 1.95 µg/mL (≈ 3.67 µM) in [4]; 3.9 µg/mL (≈ 7.34 µM) in [5]; 3.9 µg/mL (≈ 7.34 µM) in experiment [6]. Besides, the minimal fungicidal concentration (MFC) in [7] was found to be 1.95 µg/mL (≈ 3.67 µM); in experiment [8] it was 0.24 µg/mL (≈ 0.452 µM); in experiment [9], 0.12 µg/mL (≈ 0.226 µM); in experiment [10], 0.12 µg/mL (≈ 0.226 µM). In addition, the MIC in experiment [1] is 0.48 µg/mL (≈ 0.903 µM); in experiment [3], 0.48 µg/mL (≈ 0.903 µM); in [4] it was 0.24 µg/mL (≈ 0.452 µM); in [5], 0.12 µg/mL (≈ 0.226 µM); in experiment [6] it was 0.48 µg/mL (≈ 0.903 µM); in experiment [7] it was 0.24 µg/mL (≈ 0.452 µM). Moreover, the figures for the MIC in experiment [8], in experiment [9] and in experiment [10] were 0.06 µg/mL (≈ 0.113 µM), 0.03 µg/mL (≈ 0.0565 µM) and 0.03 µg/mL (≈ 0.0565 µM), respectively.
On to `CC1=CC(O)N(c2ccccc2)C1=O` (stereo not drawn), for which the minimum fungicidal concentration (MFC) in experiment [1], in experiment [2], in experiment [3], in experiment [4], in experiment [5] and in experiment [6] was more than 250 µg/mL each time. For the same compound, the MFC in [7], in [8], in [9] and in [10] was more than 250 µg/mL throughout. For the same compound, the MIC in [1], in experiment [2], in experiment [3], in experiment [4], in [5] and in experiment [6] was more than 250 µg/mL each time. The MIC in experiment [7], in experiment [8], in experiment [9] and in experiment [10] was more than 250 µg/mL each time.
In the case of `O=C1C(c2ccccc2)=C(c2ccccc2)C(=O)N1Cc1ccccc1`, the minimum fungicidal concentration (MFC) in experiment [1], in experiment [2], in experiment [3], in experiment [4], in experiment [5] and in experiment [6] was more than 250 µg/mL throughout. Further, the minimum fungicidal concentration (MFC) in experiment [7], in [8], in experiment [9] and in experiment [10] was more than 250 µg/mL each time. Besides, the MIC in experiment [1], in [2], in [3], in experiment [4], in [5] and in experiment [6] was more than 250 µg/mL each time. In addition, the minimum inhibitory concentration (MIC) in experiment [7], in experiment [8], in [9] and in experiment [10] was more than 250 µg/mL in each case.
Regarding `CC1=CC(=O)N(CCCc2ccccc2)C1O` (stereo not drawn), the MFC in experiment [1], in experiment [2], in experiment [3], in experiment [4], in experiment [5] and in experiment [6] was more than 250 µg/mL each time. The MFC in experiment [7], in experiment [8], in experiment [9] and in [10] was more than 250 µg/mL in each case. The MIC in experiment [1] was more than 250 µg/mL; in experiment [2], more than 250 µg/mL; in experiment [3] it was more than 250 µg/mL; in experiment [4] it was 250 µg/mL (≈ 1080 µM); in [5] it was more than 250 µg/mL; in experiment [6], more than 250 µg/mL. Also, the MIC in [7] was more than 250 µg/mL; in [8], 250 µg/mL (≈ 1080 µM); in [9], 250 µg/mL (≈ 1080 µM); in experiment [10], 250 µg/mL (≈ 1080 µM).
For `O=C1C=CC(O)N1c1ccccc1` (stereo not drawn), the MFC in [1], in experiment [2], in [3], in experiment [4], in experiment [5] and in experiment [6] was more than 250 µg/mL throughout. Further, the MFC in experiment [7], in experiment [8], in [9] and in experiment [10] was more than 250 µg/mL in each case. Also, the minimal inhibitory concentration (MIC) was more than 250 µg/mL in experiment [1]; more than 250 µg/mL in experiment [2]; more than 250 µg/mL in [3]; 250 µg/mL (≈ 1430 µM) in experiment [4]; more than 250 µg/mL in experiment [5]; more than 250 µg/mL in [6]. In addition, the MIC in [7], in [8], in experiment [9] and in experiment [10] was more than 250 µg/mL each time.
In the case of `O=C1CCC(=O)N1CCc1ccccc1`, the MFC in experiment [1], in experiment [2], in experiment [3], in experiment [4], in experiment [5] and in experiment [6] was more than 250 µg/mL each time. The MFC in [7], in experiment [8], in experiment [9] and in experiment [10] was more than 250 µg/mL each time. The MIC in experiment [1], in experiment [2], in experiment [3], in [4], in experiment [5] and in [6] was more than 250 µg/mL throughout. Further, the minimal inhibitory concentration (MIC) in [7], in experiment [8], in [9] and in [10] was more than 250 µg/mL throughout.
